Measured values reported in ChEMBL document CHEMBL1795269, “Novel (E)-5-styryl-2,2'-bithiophene derivatives as ligands for β-amyloid plaques” (Eur J Med Chem, 2011).

Assays:
Kidney [1] = test: Biodistribution in Kunming mouse kidney at 1 uCi, iv after 60 mins by gamma counting; type: ADME, organism-based; conditions: in vivo, 1 h
How it was run: (§1)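 Female normal KunMing mice, about 20 g. [125I]-labelled tracer (1 μCi) in 100 μL saline injected into the tail vein. Mice killed at set times after injection; organs removed, weighed and counted in a gamma counter. %ID/g of wet tissue calculated against diluted aliquots of the injected dose.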

Heart [2] = test: Biodistribution in Kunming mouse heart at 1 uCi, iv after 60 mins by gamma counting; type: ADME, organism-based; conditions: in vivo, 1 h; how it was run: as §1
Kidney [3] = test: Biodistribution in Kunming mouse kidney at 1 uCi, iv after 2 mins by gamma counting; type: ADME, organism-based; conditions: in vivo; how it was run: as §1
Blood [4] = test: Biodistribution in Kunming mouse blood at 1 uCi, iv after 15 mins by gamma counting; type: ADME, organism-based; conditions: in vivo, 0.25 h; how it was run: as §1
Stomach [5] = test: Biodistribution in Kunming mouse stomach assessed per organ at 1 uCi, iv after 2 mins by gamma counting; type: ADME, organism-based; conditions: in vivo; how it was run: as §1
Liver [6] = test: Biodistribution in Kunming mouse liver at 1 uCi, iv after 120 mins by gamma counting; type: ADME, organism-based; conditions: in vivo, 2 h; how it was run: as §1
Blood [7] = test: Biodistribution in Kunming mouse blood at 1 uCi, iv after 120 mins by gamma counting; type: ADME, organism-based; conditions: in vivo, 2 h; how it was run: as §1
Stomach [8] = test: Biodistribution in Kunming mouse stomach assessed per organ at 1 uCi, iv after 120 mins by gamma counting; type: ADME, organism-based; conditions: in vivo, 2 h; how it was run: as §1
Liver [9] = test: Biodistribution in Kunming mouse liver at 1 uCi, iv after 30 mins by gamma counting; type: ADME, organism-based; conditions: in vivo, 0.5 h; how it was run: as §1
Liver [10] = test: Biodistribution in Kunming mouse liver at 1 uCi, iv after 15 mins by gamma counting; type: ADME, organism-based; conditions: in vivo, 0.25 h; how it was run: as §1
Heart [11] = test: Biodistribution in Kunming mouse heart at 1 uCi, iv after 2 mins by gamma counting; type: ADME, organism-based; conditions: in vivo; how it was run: as §1
Heart [12] = test: Biodistribution in Kunming mouse heart at 1 uCi, iv after 120 mins by gamma counting; type: ADME, organism-based; conditions: in vivo, 2 h; how it was run: as §1
[13] = Octanol-phosphate buffer partition coefficient, log D of the compound at pH 7.4; type: physicochemical
How it was run: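 Radiotracer added to premixed n-octanol (3 g) and PBS (0.05 M, pH 7.4; 3 g), and partitioned between the two phases.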

Kidney [14] = test: Biodistribution in Kunming mouse kidney at 1 uCi, iv after 15 mins by gamma counting; type: ADME, organism-based; conditions: in vivo, 0.25 h; how it was run: as §1
Blood [15] = test: Biodistribution in Kunming mouse blood at 1 uCi, iv after 30 mins by gamma counting; type: ADME, organism-based; conditions: in vivo, 0.5 h; how it was run: as §1
Spleen [16] = test: Biodistribution in Kunming mouse spleen at 1 uCi, iv after 2 mins by gamma counting; type: ADME, organism-based; conditions: in vivo; how it was run: as §1
Heart [17] = test: Biodistribution in Kunming mouse heart at 1 uCi, iv after 15 mins by gamma counting; type: ADME, organism-based; conditions: in vivo, 0.25 h; how it was run: as §1
Brain [18] = test: Biodistribution in Kunming mouse brain at 1 uCi, iv after 120 mins by gamma counting; type: ADME, organism-based; conditions: in vivo, 2 h; how it was run: as §1
Brain [19] = test: Biodistribution in Kunming mouse brain at 1 uCi, iv after 2 mins by gamma counting; type: ADME, organism-based; conditions: in vivo; how it was run: as §1
Lung [20] = test: Biodistribution in Kunming mouse lung at 1 uCi, iv after 2 mins by gamma counting; type: ADME, organism-based; conditions: in vivo; how it was run: as §1
Blood [21] = test: Biodistribution in Kunming mouse blood at 1 uCi, iv after 60 mins by gamma counting; type: ADME, organism-based; conditions: in vivo, 1 h; how it was run: as §1
Muscle tissue [22] = test: Biodistribution in Kunming mouse muscle at 1 uCi, iv after 30 mins by gamma counting; type: ADME, organism-based; conditions: in vivo, 0.5 h; how it was run: as §1
Stomach [23] = test: Biodistribution in Kunming mouse stomach assessed per organ at 1 uCi, iv after 30 mins by gamma counting; type: ADME, organism-based; conditions: in vivo, 0.5 h; how it was run: as §1
Brain [24] = test: Biodistribution in Kunming mouse brain at 1 uCi, iv after 15 mins by gamma counting; type: ADME, organism-based; conditions: in vivo, 0.25 h; how it was run: as §1
Spleen [25] = test: Biodistribution in Kunming mouse spleen at 1 uCi, iv after 120 mins by gamma counting; type: ADME, organism-based; conditions: in vivo, 2 h; how it was run: as §1
Muscle tissue [26] = test: Biodistribution in Kunming mouse muscle at 1 uCi, iv after 60 mins by gamma counting; type: ADME, organism-based; conditions: in vivo, 1 h; how it was run: as §1
Brain [27] = test: Biodistribution in Kunming mouse brain at 1 uCi, iv after 60 mins by gamma counting; type: ADME, organism-based; conditions: in vivo, 1 h; how it was run: as §1
Kidney [28] = test: Biodistribution in Kunming mouse kidney at 1 uCi, iv after 30 mins by gamma counting; type: ADME, organism-based; conditions: in vivo, 0.5 h; how it was run: as §1
Spleen [29] = test: Biodistribution in Kunming mouse spleen at 1 uCi, iv after 60 mins by gamma counting; type: ADME, organism-based; conditions: in vivo, 1 h; how it was run: as §1
Lung [30] = test: Biodistribution in Kunming mouse lung at 1 uCi, iv after 60 mins by gamma counting; type: ADME, organism-based; conditions: in vivo, 1 h; how it was run: as §1
Stomach [31] = test: Biodistribution in Kunming mouse stomach assessed per organ at 1 uCi, iv after 15 mins by gamma counting; type: ADME, organism-based; conditions: in vivo, 0.25 h; how it was run: as §1
Kidney [32] = test: Biodistribution in Kunming mouse kidney at 1 uCi, iv after 120 mins by gamma counting; type: ADME, organism-based; conditions: in vivo, 2 h; how it was run: as §1
Liver [33] = test: Biodistribution in Kunming mouse liver at 1 uCi, iv after 2 mins by gamma counting; type: ADME, organism-based; conditions: in vivo; how it was run: as §1
Liver [34] = test: Biodistribution in Kunming mouse liver at 1 uCi, iv after 60 mins by gamma counting; type: ADME, organism-based; conditions: in vivo, 1 h; how it was run: as §1
Muscle tissue [35] = test: Biodistribution in Kunming mouse muscle at 1 uCi, iv after 120 mins by gamma counting; type: ADME, organism-based; conditions: in vivo, 2 h; how it was run: as §1
Brain [36] = test: Biodistribution in Kunming mouse brain at 1 uCi, iv after 30 mins by gamma counting; type: ADME, organism-based; conditions: in vivo, 0.5 h; how it was run: as §1
Lung [37] = test: Biodistribution in Kunming mouse lung at 1 uCi, iv after 15 mins by gamma counting; type: ADME, organism-based; conditions: in vivo, 0.25 h; how it was run: as §1
Muscle tissue [38] = test: Biodistribution in Kunming mouse muscle at 1 uCi, iv after 15 mins by gamma counting; type: ADME, organism-based; conditions: in vivo, 0.25 h; how it was run: as §1
Blood [39] = test: Biodistribution in Kunming mouse blood at 1 uCi, iv after 2 mins by gamma counting; type: ADME, organism-based; conditions: in vivo; how it was run: as §1
Heart [40] = test: Biodistribution in Kunming mouse heart at 1 uCi, iv after 30 mins by gamma counting; type: ADME, organism-based; conditions: in vivo, 0.5 h; how it was run: as §1
Spleen [41] = test: Biodistribution in Kunming mouse spleen at 1 uCi, iv after 15 mins by gamma counting; type: ADME, organism-based; conditions: in vivo, 0.25 h; how it was run: as §1
Lung [42] = test: Biodistribution in Kunming mouse lung at 1 uCi, iv after 120 mins by gamma counting; type: ADME, organism-based; conditions: in vivo, 2 h; how it was run: as §1
Lung [43] = test: Biodistribution in Kunming mouse lung at 1 uCi, iv after 30 mins by gamma counting; type: ADME, organism-based; conditions: in vivo, 0.5 h; how it was run: as §1
Muscle tissue [44] = test: Biodistribution in Kunming mouse muscle at 1 uCi, iv after 2 mins by gamma counting; type: ADME, organism-based; conditions: in vivo; how it was run: as §1
Spleen [45] = test: Biodistribution in Kunming mouse spleen at 1 uCi, iv after 30 mins by gamma counting; type: ADME, organism-based; conditions: in vivo, 0.5 h; how it was run: as §1
Stomach [46] = test: Biodistribution in Kunming mouse stomach assessed per organ at 1 uCi, iv after 60 mins by gamma counting; type: ADME, organism-based; conditions: in vivo, 1 h

[125I]c1ccc(/C=C/c2ccc(-c3cccs3)s2)cc1
Drug uptake (Kidney [1]): 4.91 % ID/g | Drug uptake (Heart [2]): 2.09 % ID/g | Drug uptake (Kidney [3]): 4.69 % ID/g | Drug uptake (Blood [4]): 1.38 % ID/g | Drug uptake (Stomach [5]): 0.61 %ID | Drug uptake (Liver [6]): 45.74 % ID/g | Drug uptake (Blood [7]): 1.76 % ID/g | Drug uptake (Stomach [8]): 3.36 %ID | Drug uptake (Liver [9]): 42.17 % ID/g | Drug uptake (Liver [10]): 40.18 % ID/g | Drug uptake (Heart [11]): 5.53 % ID/g | Drug uptake (Heart [12]): 3.39 % ID/g | logD [13]: 3.31 | Drug uptake (Kidney [14]): 4.37 % ID/g | Drug uptake (Blood [15]): 1.16 % ID/g | Drug uptake (Spleen [16]): 11.46 % ID/g | Drug uptake (Heart [17]): 3.37 % ID/g | Drug uptake (Brain [18]): 0.55 % ID/g | Drug uptake (Brain [19]): 2.11 % ID/g | Drug uptake (Lung [20]): 20.89 % ID/g | Drug uptake (Blood [21]): 1.29 % ID/g | Drug uptake (Muscle tissue [22]): 1.25 % ID/g | Drug uptake (Stomach [23]): 3.25 %ID | Drug uptake (Brain [24]): 0.42 % ID/g | Drug uptake (Spleen [25]): 21.98 % ID/g | Drug uptake (Muscle tissue [26]): 0.93 % ID/g | Drug uptake (Brain [27]): 0.47 % ID/g | Drug uptake (Kidney [28]): 4.56 % ID/g | Drug uptake (Spleen [29]): 14.58 % ID/g | Drug uptake (Lung [30]): 12.99 % ID/g | Drug uptake (Stomach [31]): 1.48 %ID | Drug uptake (Kidney [32]): 6.35 % ID/g | Drug uptake (Liver [33]): 47.12 % ID/g | Drug uptake (Liver [34]): 47.7 % ID/g | Drug uptake (Muscle tissue [35]): 0.76 % ID/g | Drug uptake (Brain [36]): 0.41 % ID/g | Drug uptake (Lung [37]): 18.99 % ID/g | Drug uptake (Muscle tissue [38]): 0.97 % ID/g | Drug uptake (Blood [39]): 12.1 % ID/g | Drug uptake (Heart [40]): 3.35 % ID/g | Drug uptake (Spleen [41]): 12.61 % ID/g | Drug uptake (Lung [42]): 6.29 % ID/g | Drug uptake (Lung [43]): 15.69 % ID/g | Drug uptake (Muscle tissue [44]): 0.85 % ID/g | Drug uptake (Spleen [45]): 14.82 % ID/g | Drug uptake (Stomach [46]): 4.28 %ID

COc1ccc(/C=C/c2ccc(-c3ccc([125I])s3)s2)cc1
Drug uptake (Kidney [1]): 6.42 % ID/g | Drug uptake (Heart [2]): 5.33 % ID/g | Drug uptake (Kidney [3]): 4.82 % ID/g | Drug uptake (Blood [4]): 7.99 % ID/g | Drug uptake (Stomach [5]): 0.39 %ID | Drug uptake (Liver [6]): 11 % ID/g | Drug uptake (Blood [7]): 6.85 % ID/g | Drug uptake (Stomach [8]): 20.22 %ID | Drug uptake (Liver [9]): 26.91 % ID/g | Drug uptake (Liver [10]): 46.86 % ID/g | Drug uptake (Heart [11]): 5.08 % ID/g | Drug uptake (Heart [12]): 4.18 % ID/g | logD [13]: 3.07 | Drug uptake (Kidney [14]): 6.61 % ID/g | Drug uptake (Blood [15]): 6.18 % ID/g | Drug uptake (Spleen [16]): 9.14 % ID/g | Drug uptake (Heart [17]): 6.25 % ID/g | Drug uptake (Brain [18]): 0.59 % ID/g | Drug uptake (Brain [19]): 0.5 % ID/g | Drug uptake (Lung [20]): 26.17 % ID/g | Drug uptake (Blood [21]): 6.7 % ID/g | Drug uptake (Muscle tissue [22]): 2.12 % ID/g | Drug uptake (Stomach [23]): 5.11 %ID | Drug uptake (Brain [24]): 0.44 % ID/g | Drug uptake (Spleen [25]): 7.21 % ID/g | Drug uptake (Muscle tissue [26]): 3.95 % ID/g | Drug uptake (Brain [27]): 0.5 % ID/g | Drug uptake (Kidney [28]): 5.92 % ID/g | Drug uptake (Spleen [29]): 6.38 % ID/g | Drug uptake (Lung [30]): 10.45 % ID/g | Drug uptake (Stomach [31]): 2.6 %ID | Drug uptake (Kidney [32]): 6.33 % ID/g | Drug uptake (Liver [33]): 45.73 % ID/g | Drug uptake (Liver [34]): 15.74 % ID/g | Drug uptake (Muscle tissue [35]): 2.83 % ID/g | Drug uptake (Brain [36]): 0.39 % ID/g | Drug uptake (Lung [37]): 16.37 % ID/g | Drug uptake (Muscle tissue [38]): 2.23 % ID/g | Drug uptake (Blood [39]): 11.21 % ID/g | Drug uptake (Heart [40]): 5.55 % ID/g | Drug uptake (Spleen [41]): 11.2 % ID/g | Drug uptake (Lung [42]): 7.08 % ID/g | Drug uptake (Lung [43]): 12.95 % ID/g | Drug uptake (Muscle tissue [44]): 1.61 % ID/g | Drug uptake (Spleen [45]): 9.4 % ID/g | Drug uptake (Stomach [46]): 8.9 %ID
